Source: PubChem BioAssay (several laboratories)
Cl transport mod = modulates chloride dependent transport by human KCC2; 190,000 compounds, 2.2% hits; B-score of Tl+ flux slope (higher = more flux/activation; lower = inhibition) at 10 µM; KCC2 cells, thallium flux FluoZin-2 fluorescence;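 active = thallium flux slope and its plate-corrected score both differing from the plate sample mean at a set confidence after two filtering rounds, in either direction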;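 note: slope of fluorescence scaled to starting intensity during 10 to 20 s after thallium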
RBBP9 inhibitor = blocks human serine hydrolase RBBP9; O75884; recombinant RBBP9, FP-Rh probe fluorescence polarization; inhibition, % at 7.94 µM; 220,000 compounds, 0.2% hits;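 active = inhibition above the campaign mean of all tested compounds plus 3 SD, cut at about 14% in these data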
Target sequence (O75884 whole entry, looked up): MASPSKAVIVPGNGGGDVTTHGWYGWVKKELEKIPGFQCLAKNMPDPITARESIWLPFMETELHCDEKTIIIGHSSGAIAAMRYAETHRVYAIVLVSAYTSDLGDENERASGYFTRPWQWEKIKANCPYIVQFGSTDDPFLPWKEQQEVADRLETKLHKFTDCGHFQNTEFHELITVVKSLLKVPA
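Controls: DMSO-treated enzyme wells and wells lacking RBBP9 | Material: RBBP9 protein | Technique: Fluorescence polarization | Replication: Single well per compound, no replicates | Buffer or medium: Tris-NaCl-Pluronic buffer, pH 8.0 | Timing: 30 min compound preincubation, 45 min probe labeling, 25 °C | Read-out basis: Percent inhibition from mP, scaled between DMSO and no-protein wells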
14-3-3 Bad inh = disrupts binding of bovine 14-3-3 zeta to phospho-Bad peptide; P63103; TR-FRET 14-3-3zeta/Dy647-pBad peptide displacement, 1 h; inhibition, % at 21.7 µM; 220,000 compounds, 0.71% hits;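 active = inhibition above about 70%, limit read from the data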
WT yeast gro inh = growth inhibition of WT yeast, mitochondrial fusion screen. mitochondrial fusion phenotypic screen, WT strain. inhibition, % at 10 µM. 190,000 compounds, 2.1% hits. AID 1362; in the data active = inhibition above about 58%; tested in S. cerevisiae
p47phox inh = inhibitors of human p47phox binding; P14598; p47phox/p22phox peptide binding, fluorescence polarization, 2 h; inhibition, % at 24.7 µM; 220,000 compounds, 0.53% hits;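 active = inhibition above about 30%, limit read from the data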
Target sequence (P14598 whole entry, looked up): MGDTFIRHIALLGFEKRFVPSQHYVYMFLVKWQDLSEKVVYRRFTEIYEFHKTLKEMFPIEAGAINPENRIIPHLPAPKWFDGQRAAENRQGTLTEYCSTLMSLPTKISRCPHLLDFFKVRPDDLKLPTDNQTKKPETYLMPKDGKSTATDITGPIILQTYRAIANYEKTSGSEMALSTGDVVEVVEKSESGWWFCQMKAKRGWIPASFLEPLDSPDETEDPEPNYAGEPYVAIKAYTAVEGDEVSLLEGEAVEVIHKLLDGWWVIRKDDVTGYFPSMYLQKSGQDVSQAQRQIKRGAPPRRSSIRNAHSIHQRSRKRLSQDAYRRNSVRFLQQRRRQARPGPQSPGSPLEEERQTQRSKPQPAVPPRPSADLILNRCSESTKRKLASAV
ROMK mod = human ROMK K+ channel modulation, primary screen; P48048; Tet-inducible ROMK, thallium flux fluorescence; actives lie on both sides; AID 1918; 130,000 compounds, 2% hits; B-score at 10 µM;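 active = signal ratio slope over the read window, or its plate-corrected B-score, at least 3 SD from the plate mean, either direction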;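 note: B-score of the F/F0 ratio slope over 7 to 12 s after thallium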
ROMK hit retest = confirmation of human ROMK potassium channel modulators; shares compounds with ROMK mod; ROMK thallium flux, fluorescence ratio; stronger effect = lower value; normalized thallium flux (F/F0 slope) at 10 µM; 3,000 compounds, 54% hits;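 active = Flux at 10 µM at least 3 SD below or above vehicle control mean in one or both replicates; inconclusive = no clear call, values can overlap the other calls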
A number is an active result; . = inactive; ? = inconclusive; / = not tested or not shown. Hits are enriched below; roughly 5.8% of the tested compounds scored in any of these assays.

SMILES | Cl transport mod | RBBP9 inhibitor | 14-3-3 Bad inh | WT yeast gro inh | p47phox inh | ROMK mod | ROMK hit retest
CC(C)OC(=O)CSc1nnc2c(n1)[nH]c1ccc(F)cc12 | . | . | . | . | . | . | /
Cc1ccc(-c2nn(CC(=O)NN3CCOCC3)c(=O)c3ccccc23)cc1 | . | . | . | / | . | / | /
CCOC(=O)C1CCN(C(=O)c2cccc(Cl)c2)CC1 | . | . | . | . | . | / | /
COc1cccc(N2CCN(c3c(C#N)c(C(F)(F)F)nn3C)CC2)c1 | . | . | . | . | . | -4.1 | 0.06
CS(=O)(=O)Oc1ccc(/C=N/NC(=O)c2ccncc2)cc1 | . | . | . | . | . | . | /
COc1ccccc1N1CCN(CC(=O)c2c[nH]c3ccccc23)CC1 | . | . | . | / | . | / | /
CNC(=O)/C(C#N)=C/c1c(N(Cc2ccccc2)Cc2ccccc2)nc2ccccn2c1=O | . | . | . | . | . | / | /
C/C(=N\NC(=S)NCc1ccccc1)c1ccc2c(c1)OCCO2 | . | . | . | . | . | . | /
O=C(c1cc(N2C(=O)C3C4CCC(C4)C3C2=O)ccc1Cl)N1CCN(c2ccc(F)cc2)CC1 (stereo not drawn) | . | . | . | . | . | -5 | 0.061
CCc1c(O)nc(SCC(=O)Nc2ccccc2)n(-c2ccccc2)c1=O | . | . | . | . | . | / | /
CC(=O)/C=C1/C(=O)Nc2ccccc21 | . | . | . | . | . | -3.8 | 0.034
O=[N+]([O-])c1ccc(CN2CCOCCOCCN(Cc3ccc([N+](=O)[O-])cc3)CCOCC2)cc1 | . | . | . | . | . | -9.91 | 0.0116
CC(C)(C)c1ccc(C(=O)NCc2ccccc2)cc1 | . | . | . | . | . | . | /
CN1CC=C2C(C#N)=C(N)C(C#N)(C#N)[C@H](c3cccc(Cl)c3)C2C1 (stereo partly drawn) | . | . | . | . | . | -3.78 | 0.0449
COc1ccccc1C1CC(c2ccc(Cl)cc2)Nc2nc(N)nn21 (stereo not drawn) | . | . | . | . | . | / | /
COc1ccc(C(=O)/C(=C\c2ccco2)N2C=CC=CC2=C(C#N)C#N)cc1 | / | . | . | . | . | / | 0.0382
O=C(CSc1nc2c(c(=O)n1-c1ccccc1)SCC2)N1CCOCC1 | . | . | . | . | . | / | /
O=C1C=C(c2ccccc2)C(=O)N1Nc1ccccc1 | / | . | . | 86.6 | . | -3.57 | 0.0606
COc1ccc(C2=CC(=O)N(Nc3ccccc3)C2=O)cc1 | . | . | . | . | . | . | /
CN(Cc1ccccc1)Cc1nc2scc(-c3ccccc3)c2c(=O)[nH]1 | . | . | . | . | . | . | /
CCN(CC)Cc1c(O)ccc2c([N+](=O)[O-])c(C)n(-c3ccc(OC)cc3)c12 | . | . | . | . | . | -4.8 | ?
CCNC(=O)C12CCC(C)(C(=O)O1)C2(C)C (stereo not drawn) | . | . | . | . | . | . | /
O=C(/C=C/c1cccc(Br)c1)NCc1ccncc1 | . | . | . | . | . | . | /
COc1ccccc1N(CC(=O)Nc1c(C)n(C)n(-c2ccccc2)c1=O)S(=O)(=O)c1ccc(C)cc1 | . | . | . | . | . | . | /
NC(=O)C1CCN(c2ncnc3c2c(-c2ccccc2)cn3-c2ccccc2)CC1 | . | . | . | . | . | / | 0.063
SMILES | Cl transport mod | RBBP9 inhibitor | 14-3-3 Bad inh | WT yeast gro inh | p47phox inh | ROMK mod | ROMK hit retest
Cc1nnsc1Sc1ccccc1C(=O)O | . | . | . | . | . | . | /
COc1ccccc1C1(CCNC(C)c2cccs2)CCOC(C(C)C)C1 (stereo not drawn) | . | . | . | / | . | / | 0.041
OCCCCNCc1ccc(OCc2ccc(Cl)cc2Cl)cc1 | . | . | . | . | . | / | 0.053
CCCCCCCCCCn1ccc(=N)cc1 | . | . | . | / | . | -3.62 | ?
CC(=O)c1c(C)[nH]c(C(=O)Nc2nc(C)cs2)c1C | . | . | . | . | . | 2.83 | .
CC1=Nc2ccccc2/C1=C/c1c(N)n2c(S(=O)(=O)CC(C)C)nsc2nc1=O | . | . | . | . | . | . | /
CCOc1ccc(C(=O)NC(=S)Nc2ccccn2)cc1[N+](=O)[O-] | . | . | . | . | . | . | /
O=C(O)c1cc(-c2ccc(/C=C3/SC(=S)N(Cc4ccccc4)C3=O)o2)ccc1Cl | . | . | 100.5 | 59.9 | . | -4.02 | 0.0427
COC(=O)[C@H](CC(C)C)NC(=O)Nc1ccccc1F | . | . | . | / | . | / | /
O=C(CCc1ccccc1)Nc1cc(C(=O)O)cc(C(=O)O)c1 | . | . | . | . | . | . | /
CCCc1nnc(NC(=O)CCC(=O)NCc2ccc(OC)cc2)s1 | . | . | . | / | . | / | /
CCOc1ccc(NC(=O)NC(=O)N(C)S(=O)(=O)c2ccc(C)cc2)cc1 | . | . | . | . | . | -2 | .
OCCCc1nc2ccccc2n1CCOc1ccccc1 | . | . | . | . | . | -2.89 | 0.0672
COc1ccccc1NC(=O)/C(C#N)=C/c1c(C)nn(-c2ccc(F)cc2)c1Cl | . | . | . | . | . | / | /
Cc1ccc(OCCCSc2ncccn2)cc1C | . | . | . | . | . | / | /
CC(C)Cc1cc(CN2CCC(CO)(Cc3ccccc3)CC2)[nH]n1 | . | . | . | / | . | / | /
CC(C)(CC(=O)O)CC(=O)Nc1cc(C(F)(F)F)cc(C(F)(F)F)c1 | . | . | . | / | . | / | /
CCC(C)c1ccc(NC(=O)C/C(C)=N/NC(=O)c2cnccn2)cc1 (stereo not drawn) | . | . | . | . | . | . | /
Cc1ccc(-c2nn(-c3ccccc3)cc2CSC(=N)N)cc1 | . | . | . | 81 | . | / | 0.052
O=C(NCc1ccc2c(c1)OCO2)C1CCN(c2nccc(C(F)(F)F)n2)CC1 | . | . | . | / | . | / | /
COC(=O)C1CCN(CC(=O)Nc2ccc(OC)c(Cl)c2)CC1 | . | . | . | . | . | . | /
CC(C)Cc1cc(C(=O)N2CCN(C(c3ccccc3)c3ccccc3)CC2)no1 | . | . | . | 59 | . | / | 0.062
Cn1c(CNc2nc3ccccc3n2C)nc2ccccc21 | . | . | . | . | . | / | /
CC(C)(C)c1csc(Sc2ncccc2[N+](=O)[O-])n1 | . | . | . | / | . | / | /
Cc1c(NS(=O)(=O)c2ccc3c(c2)Cc2ccccc2-3)c(=O)n(-c2ccccc2)n1C | . | . | . | . | . | . | /
SMILES | Cl transport mod | RBBP9 inhibitor | 14-3-3 Bad inh | WT yeast gro inh | p47phox inh | ROMK mod | ROMK hit retest
CCOc1ccc(C2=Nc3ccc(Br)cc3C(c3ccc(N4CCOCC4)cc3)=NN2)cc1 | . | . | . | . | . | / | /
Cn1c(SCc2nnc3n2CCCCC3)nc2ccccc21 | . | . | . | . | . | / | .
CCOC(=O)CSC1=NC(=O)/C(=C/c2ccc(Br)cc2)S1 | . | . | . | . | . | . | 0.061
Cc1ccccc1N=C1c2ccccc2C(=O)C1[N+](=O)[O-] (stereo not drawn) | / | . | . | . | . | . | /
Cc1ccc(N2NC(=O)/C(=C\c3cc4c(cc3[N+](=O)[O-])OCO4)C2=O)cc1C | . | . | . | . | . | -4.93 | 0.0481
O=C(Nc1nc2cc3c(cc2s1)OCO3)C1=COCCO1 | . | . | . | . | . | 2.52 | .
CN(C)CCCN1C(=O)c2cccc3c([N+](=O)[O-])ccc(c23)C1=O | . | . | . | . | . | -4.8 | 0.038
